ChEMBL document CHEMBL1135427, “Osteoadsorptive bisphosphonate derivatives of fluoroquinolone antibacterials” (2002)
≈ marks a conversion by molar mass, not a printed value.

Tests used:
[1] = tested on: Escherichia coli; assay: Antibacterial activity determined as minimal inhibitory concentration (MIC) against Escherichia coli OKI 35034; assay type: functional
Method in brief: (§1)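 Agar dilution. Compounds were dissolved in 0.2% NaHCO3, or in DMSO if insoluble, and mixed into molten agar at 50 °C. After the agar set, bacterial suspension was streaked onto the surface. MIC was read after 48 h of incubation at 37 °C.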

[2] = tested on: Helicobacter pylori; assay: Antibacterial activity determined as minimal inhibitory concentration (MIC) against Helicobacter pylori HIH 27604; assay type: functional; method in brief: as §1
[3] = tested on: Helicobacter pylori; assay: Antibacterial activity determined as minimal inhibitory concentration (MIC) against Helicobacter pylori HIH 27606; assay type: functional; method in brief: as §1
[4] = tested on: Pseudomonas aeruginosa; assay: Antibacterial activity determined as minimal inhibitory concentration (MIC) against Pseudomonas aeruginosa ATCC 27853; assay type: functional; method in brief: as §1
[5] = Antibacterial activity determined as minimal inhibitory concentration (MIC) against […] OKI 60002; assay type: functional; method in brief: as §1
[6] = tested on: Salmonella typhi; assay: Antibacterial activity determined as minimal inhibitory concentration (MIC) against Salmonella typhi OKI 10084; assay type: functional, Salmonella enterica subsp. enterica serovar Typhi; details: Salmonella enterica
Method in brief: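 Agar dilution against a laboratory strain. Compounds were dissolved in 0.2% NaHCO3, or in DMSO if insoluble, and mixed into molten agar at 50 °C. Bacterial suspension was streaked onto the solidified agar. Plates were incubated 48 h at 37 °C. MIC was taken as the lowest concentration inhibiting bacterial growth.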

[7] = tested on: Staphylococcus epidermidis; assay: Antibacterial activity determined as minimal inhibitory concentration (MIC) against Staphylococcus epidermidis ATCC 110001; assay type: functional; method in brief: as §1
[8] = tested on: Enterococcus faecalis; assay: Antibacterial activity determined as minimal inhibitory concentration (MIC) against Streptococcus faecalis OKI 80171; assay type: functional; method in brief: as §1
[9] = tested on: Staphylococcus aureus; assay: Antibacterial activity determined as minimal inhibitory concentration (MIC) against Staphylococcus aureus ATCC 25923; assay type: functional; method in brief: as §1
[10] = tested on: Aggregatibacter actinomycetemcomitans; assay: Antibacterial activity determined as minimal inhibitory concentration (MIC) against Actinobacillus actinomycetecommitans ATCC 29527; assay type: functional; method in brief: as §1
[11] = tested on: Staphylococcus aureus; assay: Antibacterial activity determined as minimal inhibitory concentration (MIC) against Staphylococcus aureus ATCC 12598; assay type: functional; method in brief: as §1
[12] = tested on: Staphylococcus aureus; assay: Antibacterial activity determined as minimal inhibitory concentration (MIC) against Methicillin resistant Staphylococcus aureus; assay type: functional
[13] = tested on: Staphylococcus aureus; assay: Antibacterial activity determined as minimal inhibitory concentration (MIC90) against Methicillin sensitive Staphylococcus aureus; assay type: functional
Method in brief: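 Broth microdilution on clinical isolates. Compounds were serially diluted from 256 to 0.5 μg/mL. Log-phase bacteria were added (A540 = 0.15 × 10^7 cfu/mL) and incubated 18 h at 37 °C, then growth was inspected macroscopically. MIC was the lowest concentration inhibiting growth. MIC90 was calculated across multiple isolates from median MIC ±1 SD using the z statistic.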

[14] = tested on: Aggregatibacter actinomycetemcomitans; assay: Antibacterial activity determined as minimal inhibitory concentration (MIC) against Actinobacillus actinomycetecommitans ATCC 29527; value ranges from 1-2; assay type: functional; method in brief: as §1
[15] = tested on: Staphylococcus aureus; assay: Antibacterial activity determined as minimal inhibitory concentration (MIC) against Staphylococcus aureus ATCC 12598; value ranges from 8-16; assay type: functional; method in brief: as §1
[16] = tested on: Staphylococcus aureus; assay: Antibacterial activity determined as minimal inhibitory concentration (MIC) against Staphylococcus aureus ATCC 25923; value ranges from 8-16; assay type: functional; method in brief: as §1

| SMILES | MIC [1] | MIC [2] | MIC [3] | MIC [4] | MIC [5] | MIC [6] | MIC [7] | MIC [8] | MIC [9] | MIC [10] | MIC [11] | MIC [12] | MIC90 [13] | MIC [14] | MIC [15] | MIC [16] |
| --- | --- | --- | --- | --- | --- | --- | --- | --- | --- | --- | --- | --- | --- | --- | --- | --- |
| CCOP(=O)(OCC)C(N1CCN(c2cc3c(cc2F)c(=O)c(C(=O)O)cn3C2CC2)CC1)P(=O)(OCC)OCC | 0.78 µg/mL (≈ 1.26 µM) | 25 µg/mL (≈ 40.5 µM) | 25 µg/mL (≈ 40.5 µM) | > 100 µg/mL | 25 µg/mL (≈ 40.5 µM) | 0.78 µg/mL (≈ 1.26 µM) | 6.25 µg/mL (≈ 10.1 µM) | 50 µg/mL (≈ 81 µM) | 12.5 µg/mL (≈ 20.2 µM) |  |  |  |  |  |  |  |
| CCOP(=O)(OCC)C(CN1CCN(c2cc3c(cc2F)c(=O)c(C(=O)O)cn3C2CC2)CC1)P(=O)(OCC)OCC | < 0.39 µg/mL | 0.78 µg/mL (≈ 1.24 µM) | < 0.39 µg/mL | 3.12 µg/mL (≈ 4.94 µM) | < 0.39 µg/mL | < 0.39 µg/mL | 0.78 µg/mL (≈ 1.24 µM) | 3.12 µg/mL (≈ 4.94 µM) | 3.12 µg/mL (≈ 4.94 µM) | < 0.25 µg/mL | 1 µg/mL (≈ 1.58 µM) | > 8 µg/mL | 3.91 µg/mL (≈ 6.19 µM) |  |  |  |
| O=C(O)c1cn(C2CC2)c2cc(N3CCN(CC(P(=O)(O)O)P(=O)(O)O)CC3)c(F)cc2c1=O | 0.78 µg/mL (≈ 1.5 µM) | 3.12 µg/mL (≈ 6.01 µM) | 0.78 µg/mL (≈ 1.5 µM) | 25 µg/mL (≈ 48.1 µM) | < 0.39 µg/mL | 0.78 µg/mL (≈ 1.5 µM) | 25 µg/mL (≈ 48.1 µM) | 50 µg/mL (≈ 96.3 µM) |  |  |  | > 8 µg/mL | 51.3 µg/mL (≈ 98.8 µM) | 2 µg/mL (≈ 3.85 µM) | 16 µg/mL (≈ 30.8 µM) | 16 µg/mL (≈ 30.8 µM) |
| O=C(O)c1cn(C2CC2)c2cc(N3CCN(C(P(=O)(O)O)P(=O)(O)O)CC3)c(F)cc2c1=O | < 0.39 µg/mL | 12.5 µg/mL (≈ 24.7 µM) | 12.5 µg/mL (≈ 24.7 µM) | 25 µg/mL (≈ 49.5 µM) | 6.25 µg/mL (≈ 12.4 µM) | 0.78 µg/mL (≈ 1.54 µM) | 25 µg/mL (≈ 49.5 µM) | 100 µg/mL (≈ 198 µM) | 50 µg/mL (≈ 98.9 µM) |  |  |  |  |  |  |  |
| O=C(O)c1cn(C2CC2)c2cc(N3CCNCC3)c(F)cc2c1=O [CIPROFLOXACIN] | < 0.39 µg/mL | 0.78 µg/mL (≈ 2.35 µM) | < 0.39 µg/mL | 3.12 µg/mL (≈ 9.42 µM) | < 0.39 µg/mL | < 0.39 µg/mL | 0.78 µg/mL (≈ 2.35 µM) | 3.12 µg/mL (≈ 9.42 µM) | 1.56 µg/mL (≈ 4.71 µM) | 0.25 µg/mL (≈ 0.754 µM) | 2 µg/mL (≈ 6.04 µM) | > 8 µg/mL | 1.65 µg/mL (≈ 4.98 µM) |  |  |  |
